Laboratory results from ChEMBL document CHEMBL1146476, “Structure-activity relationships of ring C-secotaxoids. 1. Acylative modifications” (J Nat Prod, 2004).

What was measured:
MCF7 [1] = experiment: Cytotoxicity against human MCF7 cells after 72 hrs by SRB assay; type: functional, cell-based; settings: MCF7, 72 h
MCF7 [2] = experiment: Cytotoxicity against human multidrug-resistant MCF7 cells after 72 hrs by SRB assay; type: functional, cell-based; settings: MCF7, 72 h
In short: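 Monolayer cultures kept in RPMI-1640 with 5% FCS, 5% NuSerum IV, 20 mM HEPES, 2 mM L-glutamine at 37 °C, 5% CO2. Cells seeded at 800-1500/well and allowed to attach 15-18 h, then given 10 concentrations spanning 5 logs (DMSO stock diluted in RPMI-1640/10 mM HEPES) for 72 h. Fixed with cold TCA, stained with 0.4% SRB, OD 570 nm. Sigmoid-Emax nonlinear regression fit.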

SMILES | IC50 (MCF7 [1]) [nM] | IC50 (MCF7 [2]) [nM]
CC(=O)O[C@@]1([C@@H]2/C(C)=C(/O)C(=O)C3=C(C)[C@@H](OC(=O)[C@H](O)[C@H](CC(C)C)NC(=O)OC(C)(C)C)C[C@@](O)([C@H]2OC(=O)c2ccccc2)C3(C)C)CO[C@@H]1CCO | 14 | 1640
CC(=O)O[C@@]1([C@@H]2/C(C)=C(/OC(=O)OC(C)(C)C)C(=O)C3=C(C)[C@@H](OC(=O)[C@H](O)[C@H](CC(C)C)NC(=O)OC(C)(C)C)C[C@@](O)([C@H]2OC(=O)c2ccccc2)C3(C)C)CO[C@@H]1CCOC(=O)OC(C)(C)C | 51 | 736
CC(=O)OCC[C@H]1OC[C@@]1(OC(C)=O)[C@@H]1/C(C)=C(/OC(C)=O)C(=O)C2=C(C)[C@@H](OC(=O)[C@H](O)[C@H](CC(C)C)NC(=O)OC(C)(C)C)C[C@@](O)([C@H]1OC(=O)c1ccccc1)C2(C)C | 36 | 956
CC(=O)O[C@@]1([C@@H]2/C(C)=C(/OC(=O)[C@@H](O)[C@@H](CC(C)C)NC(=O)OC(C)(C)C)C(=O)C3=C(C)[C@@H](O)C[C@@](O)([C@H]2OC(=O)c2ccccc2)C3(C)C)CO[C@@H]1CCOC(=O)C(C)(C)C | > 3000 | > 3000
CC(=O)O[C@@]1([C@@H]2/C(C)=C(/OC(=O)OCc3ccccc3)C(=O)C3=C(C)[C@@H](OC(=O)[C@H](O)[C@H](CC(C)C)NC(=O)OC(C)(C)C)C[C@@](O)([C@H]2OC(=O)c2ccccc2)C3(C)C)CO[C@@H]1CCO | 53 | 1200
CC(=O)O/C1=C(\C)[C@@H]([C@]2(OC(C)=O)CO[C@@H]2CCO)[C@H](OC(=O)c2ccccc2)[C@]2(O)C[C@H](OC(=O)[C@H](O)[C@H](CC(C)C)NC(=O)OC(C)(C)C)C(C)=C(C1=O)C2(C)C | 18 | 1000
CC(=O)O[C@H]1C(=O)[C@@]2(C)[C@H]([C@H](OC(=O)c3ccccc3)[C@]3(O)C[C@H](OC(=O)[C@H](O)[C@@H](NC(=O)c4ccccc4)c4ccccc4)C(C)=C1C3(C)C)[C@]1(OC(C)=O)CO[C@@H]1C[C@@H]2O [PACLITAXEL] | – | 354
